Experimental data published in ChEMBL document CHEMBL4028857, “Anchimerically Activated ProTides as Inhibitors of Cap-Dependent Translation and Inducers of Chemosensitization in Mantle Cell Lymphoma” (J Med Chem, 2017).
Calls of active or inactive are those of the source. The calls are words filed in the database; no cut-off is given here.

How the values were obtained:
Mino [1] = test: Antiproliferative activity against human Mino cells at 25 uM preincubated for 48 hrs followed by thymidine addition measure after 16 hrs by Thymidine incorporation assay; format: functional, cell-based
Method in brief: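 MCL cell lines exposed to ProTide 48 h with fresh compound added every day, then thymidine added for a further 16 h. Proliferation read as thymidine incorporation.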

[2] = Cytotoxicity against human Mino cells assessed as reduction in cell survival at 25 uM after 48 hrs by Annexin V/propidium iodide based flow cytometric analysis
Method in brief: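 MCL cell lines exposed to ProTide 48 h, re-dosed daily. Survival read by Annexin V/PI staining on flow cytometry.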

[3] = biological target: Eukaryotic translation initiation factor 4E (Homo sapiens) (UniProt P06730); test: Inhibition of eIF4E in human Mino cells assessed as down regulation of c-Myc protein expression at 10 to 25 uM after 48 hrs by Western blot analysis; format: cell-based
Method in brief: (§1)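 MCL cell lines treated with ProTide 48 h. Lysates were protein-quantified, then immunoblotted.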

[4] = biological target: Eukaryotic translation initiation factor 4E-binding protein 1 (Homo sapiens) (UniProt Q13541); test: Inhibition of 4EBP1 phosphorylation at Ser 65 residues in human Mino cells at 10 to 25 uM after 48 hrs by Western blot analysis; format: cell-based; method in brief: as §1
[5] = biological target: Eukaryotic translation initiation factor 4E-binding protein 1 (Homo sapiens) (UniProt Q13541); test: Inhibition of 4EBP1 phosphorylation at Thr 37/46 residues in human Mino cells at 10 to 25 uM after 48 hrs by Western blot analysis; format: cell-based; method in brief: as §1
[6] = biological target: T1, Adenosine 5'-monophosphoramidase HINT1 (Homo sapiens, UniProt P49773); test: Prodrug activation in human Mino cells assessed as Hint1 mediated 2-amino-7-(2-(4-chlorophenoxy)ethyl)-9-((2R,3R,4S,5R)-3,4-dihydroxy-5-(phosphonooxymethyl)tetrahydrofuran-2-yl)-6-oxo-6,9-dihydro-1H-purin-7-ium formation per 5 million cells at 150 uM after 12 hrs by LC-MS/MS analysis; format: cell-based
Method in brief: (§2)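 Mantle cell lymphoma cells (five million) grown in RPMI with 10% FBS, penicillin/streptomycin and L-glutamine at 37 °C, 5% CO2, then exposed to 150 µM compound for 12 h at 37 °C. Washed with ice-cold PBS, pellet extracted in MeOH/NH4OAc (60:40) with 80 fmol internal standards, three liquid-N2 freeze–thaw cycles, filtered, dried, redissolved in 20 mM HEPES pH 7.2. Analysed by LC-MS/MS against a standard curve.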

[7] = biological target: T1, Adenosine 5'-monophosphoramidase HINT1; test: Prodrug activation in human Z138 cells assessed as Hint1 mediated 2-amino-7-(2-(4-chlorophenoxy)ethyl)-9-((2R,3R,4S,5R)-3,4-dihydroxy-5-(phosphonooxymethyl)tetrahydrofuran-2-yl)-6-oxo-6,9-dihydro-1H-purin-7-ium formation per 5 million cells at 150 uM after 12 hrs by LC-MS/MS analysis; format: cell-based; method in brief: as §2
[8] = biological target: T1, Adenosine 5'-monophosphoramidase HINT1; test: Prodrug activation in human GRANTA-519 cells assessed as Hint1 mediated 2-amino-7-(2-(4-chlorophenoxy)ethyl)-9-((2R,3R,4S,5R)-3,4-dihydroxy-5-(phosphonooxymethyl)tetrahydrofuran-2-yl)-6-oxo-6,9-dihydro-1H-purin-7-ium formation per 5 million cells at 150 uM after 12 hrs by LC-MS/MS analysis; format: cell-based
Method in brief: (§3)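 Five million MCL cells in RPMI/10% FBS with penicillin, streptomycin and L-glutamine were exposed to compound (150 µM) for 12 h at 37 °C. Cells were washed in cold PBS, extracted in MeOH/NH4OAc (60:40) with 80 fmol internal standards, freeze-thawed three times, then filtered and dried. Residue was taken up in HEPES for LC-MS/MS, quantified against an internal-standard curve.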

[9] = Drug uptake in human Mino cells assessed per 5 million cells at 150 uM after 12 hrs by LC-MS/MS analysis; format: ADME, cell-based; method in brief: as §3
Z-138 = test: Drug uptake in human Z138 cells assessed per 5 million cells at 150 uM after 12 hrs by LC-MS/MS analysis; format: ADME, cell-based; conditions: z-138, 12 h; method in brief: as §3
Granta-519 = test: Drug uptake in human GRANTA-519 cells assessed per 5 million cells at 150 uM after 12 hrs by LC-MS/MS analysis; format: ADME, cell-based; conditions: granta-519, 12 h; method in brief: as §3
[10] = AUC (0 to 8 hrs) in Sprague-Dawley rat plasma at 25 mg/kg, po by LC-MS/MS analysis; format: ADME, organism-based; design: time < 8 hr, dose 25 mg/kg, route oral
Method in brief: (§4)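 Female Sprague-Dawley rats (250-274 g, n=3, catheterized femoral/jugular veins) dosed once p.o. by gavage (25 mg/kg) then, after a 3-day washout, i.v. (2.5 mg/kg). Formulation: 10 mg/mL in 0.5% aqueous CMC with 5% DMSO. Serial blood draws to 480 min into K2EDTA; plasma protein-precipitated with acetonitrile plus internal standards; LC-MS/MS (positive MRM); non-compartmental PK; %F from dose-normalized AUC per rat.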

[11] = AUC (0 to 8 hrs) in Sprague-Dawley rat plasma at 2.5 mg/kg, iv by LC-MS/MS analysis; format: ADME, organism-based; design: time < 8 hr, dose 2.5 mg/kg, route intravenous; method in brief: as §4
Rattus norvegicus = test: AUC (0 to 8 hrs) in Sprague-Dawley rat plasma assessed as 2-amino-7-(2-(4-chlorophenoxy)ethyl)-9-((2R,3R,4S,5R)-3,4-dihydroxy-5-(phosphonooxymethyl)tetrahydrofuran-2-yl)-6-oxo-6,9-dihydro-1H-purin-7-ium at 2.5 mg/kg, iv by LC-MS/MS analysis; format: ADME, organism-based; design: time < 8 hr, dose 2.5 mg/kg, route intravenous; conditions: in vivo; method in brief: as §4
[12] = Volume of distribution in Sprague-Dawley rat at 2.5 mg/kg, iv by LC-MS/MS analysis; format: ADME, organism-based; conditions: in vivo
Method in brief: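 Female Sprague-Dawley rats (n=3, 250-274 g) with catheters; compound in 0.5% aqueous CMC with 5% DMSO given as a single i.v. injection, 2.5 mg/kg. Blood drawn at 0–480 min into K2EDTA tubes. Plasma precipitated with acetonitrile containing internal standards, then LC-MS/MS in positive MRM mode. Parameters from non-compartmental analysis.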

[13] = Clearance in Sprague-Dawley rat at 2.5 mg/kg, iv by LC-MS/MS analysis; format: ADME, organism-based; conditions: Sprague-Dawley, in vivo; method in brief: as §4
[14] = Half life in Sprague-Dawley rat at 2.5 mg/kg, iv by LC-MS/MS analysis; format: ADME, organism-based; conditions: in vivo; method in brief: as §4
[15] = Oral bioavailability in Sprague-Dawley rat at 25 mg/kg by LC-MS/MS analysis; format: ADME, organism-based; conditions: in vivo; method in brief: as §4
Plasma = test: Prodrug activation in Sprague-Dawley rat plasma assessed as 2-amino-7-(2-(4-chlorophenoxy)ethyl)-9-((2R,3R,4S,5R)-3,4-dihydroxy-5-(phosphonooxymethyl)tetrahydrofuran-2-yl)-6-oxo-6,9-dihydro-1H-purin-7-ium level at 2.5 mg/kg, iv measured at 5 mins by LC-MS/MS analysis; format: organism-based; conditions: in vivo; method in brief: as §4
Mino [16] = test: Antiproliferative activity against human Mino cells at […] preincubated for 48 hrs followed by thymidine addition measure after 16 hrs by Thymidine incorporation assay; format: functional, cell-based
Method in brief: (§5)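 MCL lines treated 48 h with compound re-added daily, alone or with co-drug (ibrutinib 25 µM where used), then thymidine added for a further 16 h; proliferation read as thymidine incorporation.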

Mino [17] = test: Antiproliferative activity against human Mino cells at 100 uM preincubated for 48 hrs followed by thymidine addition measure after 16 hrs by Thymidine incorporation assay; format: functional, cell-based; method in brief: as §5
[18] = Half life in HEPES buffer at 80 uM at pH 7.2 by RP-HPLC analysis; format: physicochemical
Method in brief: (§6)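 Compound at 80 µM in 20 mM HEPES (pH 7.2 or 2.0) incubated at 37 °C; aliquots analyzed by RP-HPLC at 0, 1, 4, 6, 12, 18 and 24 h to follow methylthioalkyl deprotection and derive half-life.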

[19] = Half life in HEPES buffer at 80 uM at pH 2 by RP-HPLC analysis; format: physicochemical; method in brief: as §6

T1 sequence (P49773 whole entry): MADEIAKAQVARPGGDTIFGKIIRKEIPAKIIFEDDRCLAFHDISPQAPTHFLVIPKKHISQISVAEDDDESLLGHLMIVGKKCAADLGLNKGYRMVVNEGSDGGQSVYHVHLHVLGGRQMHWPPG
Eukaryotic translation initiation factor 4E-binding protein 1 (Homo sapiens), sequence (Q13541 whole entry): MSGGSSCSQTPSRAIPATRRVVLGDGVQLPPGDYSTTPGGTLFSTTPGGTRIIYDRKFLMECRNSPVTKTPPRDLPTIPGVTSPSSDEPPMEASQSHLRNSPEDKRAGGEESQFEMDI
Eukaryotic translation initiation factor 4E (Homo sapiens), sequence (P06730 whole entry): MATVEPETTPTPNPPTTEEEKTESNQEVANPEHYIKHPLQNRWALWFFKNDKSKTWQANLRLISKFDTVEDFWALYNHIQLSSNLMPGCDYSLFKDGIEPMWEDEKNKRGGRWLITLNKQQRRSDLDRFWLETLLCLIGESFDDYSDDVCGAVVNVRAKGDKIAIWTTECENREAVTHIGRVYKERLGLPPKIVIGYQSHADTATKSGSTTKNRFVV

Q: With `C=CC(=O)N1CCC[C@@H](n2nc(-c3ccc(Oc4ccccc4)cc3)c3c(N)ncnc32)C1` [IBRUTINIB] as the compound, how does the Activity (Mino [1]) read?
A: inactive

Q: And the Activity [2]?
A: Non-Toxic

Q: And the inhibition [3]?
A: Active

Q: What about the inhibition [4] of the same compound?
A: Active

Q: And the inhibition [5]?
A: inactive

Q: Which results are given for `Nc1nc2c(c(=O)[nH]1)[n+](CCOc1ccc(Cl)cc1)cn2[C@@H]1O[C@H](COP(=O)(O)NCCc2c[nH]c3ccccc23)[C@@H](O)[C@H]1O`?
A: Drug metabolism [6]: 7.49 pmol; Drug metabolism [7]: 0.523 pmol; Drug metabolism [8]: 5.23 pmol; Drug uptake [9]: 0.59 pmol; Drug uptake (Z-138): 0.163 pmol; Drug uptake (Granta-519): 1.52 pmol; AUC(0-t) at 8 h [10]: 31.7 ng·h/mL; AUC(0-t) at 8 h [11]: 147 ng·h/mL; AUC (Rattus norvegicus): 13.1 µg·min/mL; Vd [12]: 70 L/kg; clearance [13]: 300 mL/min/kg; half-life [14]: 2.72 h; bioavailability [15]: < 1%; Drug metabolism (Plasma): 583 ng/mL

Q: With `COc1cccc2c1C(=O)c1c(O)c3c(c(O)c1C2=O)C[C@@](O)(C(=O)CO)C[C@@H]3O[C@H]1C[C@H](N)[C@H](O)[C@H](C)O1` as the compound, how does the Activity (Mino [16]) read?
A: inactive

Q: For `C[C@@H]1C[C@H]2[C@@H]3CCC4=CC(=O)C=C[C@]4(C)[C@@]3(F)[C@@H](O)C[C@]2(C)[C@@]1(O)C(=O)CO`, which Activity (Mino [17]) is on record?
A: Active

Q: Which half-life at 80 µM [18] does the source give for `CSCCCCOP(=O)(NCCc1c[nH]c2ccccc12)OC[C@H]1O[C@@H](n2c[n+](CCOc3ccc(Cl)cc3)c3c(=O)[nH]c(N)nc32)[C@H](O)[C@@H]1O` (some centres undefined) here?
A: 10.4 h

Q: And the half-life at 80 µM [19]?
A: 13 h

Q: With `CSCCCOP(=O)(NCCc1c[nH]c2ccccc12)OC[C@H]1O[C@@H](n2c[n+](CCOc3ccc(Cl)cc3)c3c(=O)[nH]c(N)nc32)[C@H](O)[C@@H]1O` (some centres undefined) as the compound, how does the half-life at 80 µM [18] read?
A: > 60 h
